One assay concerns 5-HT2A receptor. The conditions noted are these: higher affinity than 5-MeO-DMT ref Roth et al. 1997; Egan et al. 2000; cited from earlier work.
Another assay has as its system MAOA. The settings on record: pargyline 10 mg/kg, s.c. ref Ortmann et al. 1984; cited from earlier work.
The subject of the next assay is Male Sprague–Dawley rats. Nature of the assay: Behavioral Pattern Monitor. It counts as in vivo, rat. A digest of the protocol: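 Male Sprague–Dawley rats (250–275 g at arrival), pair-housed under a reverse 12-h light–dark cycle, were handled the day before testing and were naïve to the BPM. Pargyline (0 or 10 mg/kg) was given 20 min before the test compound; all dosing was s.c. at 1 ml/kg, n=7–8. Ten min after dosing, rats were placed in the BPM and monitored for 60 min in darkness. Crossings between eight sectors were counted in 10-min bins, and spatial d was derived from X–Y paths.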

Another assay has as its system MAOB. The conditions noted are these: pargyline 10 mg/kg, s.c. ref Ortmann et al. 1984; cited from earlier work.
The target in a further assay is H1 (Homo sapiens, UniProt P35367). The assay is described as follows: Radioligand binding.
Chain of H1 (P35367 whole entry): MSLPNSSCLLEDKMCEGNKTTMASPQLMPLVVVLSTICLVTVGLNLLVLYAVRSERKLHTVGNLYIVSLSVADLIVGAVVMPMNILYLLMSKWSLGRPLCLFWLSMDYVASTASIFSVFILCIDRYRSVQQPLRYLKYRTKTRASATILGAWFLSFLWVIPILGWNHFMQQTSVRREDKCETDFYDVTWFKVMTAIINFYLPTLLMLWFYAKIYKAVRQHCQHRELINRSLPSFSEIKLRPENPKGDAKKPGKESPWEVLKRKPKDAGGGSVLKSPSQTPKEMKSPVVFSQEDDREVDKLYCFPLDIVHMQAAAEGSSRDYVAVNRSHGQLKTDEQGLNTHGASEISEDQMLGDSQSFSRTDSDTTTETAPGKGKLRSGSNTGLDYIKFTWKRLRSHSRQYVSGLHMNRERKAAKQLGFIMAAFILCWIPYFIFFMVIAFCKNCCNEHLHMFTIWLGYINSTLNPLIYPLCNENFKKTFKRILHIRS
Another assay deals with α2A (Homo sapiens, UniProt P08913). Nature of the assay: Radioligand binding.
Chain of α2A (P08913 whole entry): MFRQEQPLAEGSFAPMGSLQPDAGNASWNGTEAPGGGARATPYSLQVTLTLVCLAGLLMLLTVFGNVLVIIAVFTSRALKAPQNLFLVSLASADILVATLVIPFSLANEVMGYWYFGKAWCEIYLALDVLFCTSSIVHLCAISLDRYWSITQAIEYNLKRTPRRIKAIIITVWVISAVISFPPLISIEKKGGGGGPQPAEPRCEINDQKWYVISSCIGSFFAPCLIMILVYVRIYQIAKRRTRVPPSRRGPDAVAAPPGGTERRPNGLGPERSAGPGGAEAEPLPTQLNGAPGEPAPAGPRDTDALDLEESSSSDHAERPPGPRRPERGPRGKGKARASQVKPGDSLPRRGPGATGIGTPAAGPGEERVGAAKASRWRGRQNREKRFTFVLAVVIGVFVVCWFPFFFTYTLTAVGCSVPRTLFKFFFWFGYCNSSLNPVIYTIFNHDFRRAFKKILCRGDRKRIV
Another assay deals with D4 (Homo sapiens, UniProt P21917). The assay is described as follows: Radioligand binding.
The target in a further assay is M5 (Homo sapiens, UniProt P08912). Nature of the assay: Radioligand binding.
Another assay deals with H3 (Homo sapiens, UniProt Q9Y5N1). Nature of the assay: Radioligand binding.
Another assay addresses α1D (Homo sapiens, UniProt P25100). The assay is described as follows: Radioligand binding.
A further assay concerns humans. The conditions noted are these: hallucinogenic activity, parenteral ref Shulgin and Shulgin 1997; cited from earlier work.
The next assay deals with KOR (Homo sapiens, UniProt P41145). Nature of the assay: Radioligand binding.
Another assay concerns the target β1 (Homo sapiens, UniProt P08588). Nature of the assay: Radioligand binding.
A further assay concerns the target D2 (Homo sapiens, UniProt P14416). The assay is described as follows: Radioligand binding.
Another assay concerns the target β2 (Homo sapiens, UniProt P07550). Nature of the assay: Radioligand binding.
The target of a further assay is sigma-1 (Homo sapiens, UniProt Q99720). The assay is described as follows: Radioligand binding.
Chain of sigma-1 (Q99720 whole entry): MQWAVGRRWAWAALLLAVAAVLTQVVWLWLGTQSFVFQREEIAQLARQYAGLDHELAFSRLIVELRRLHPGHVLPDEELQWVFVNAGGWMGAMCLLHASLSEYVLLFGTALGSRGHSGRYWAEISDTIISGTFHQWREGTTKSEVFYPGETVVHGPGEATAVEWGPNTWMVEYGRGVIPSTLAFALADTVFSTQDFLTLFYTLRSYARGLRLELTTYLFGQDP
The next assay has as its target DOR (Homo sapiens, UniProt P41143). The assay is described as follows: Radioligand binding.
The target in the next assay is M3 (Homo sapiens, UniProt P20309). The assay is described as follows: Radioligand binding.
The target in a further assay is α1B (Homo sapiens, UniProt P35368). The assay is described as follows: Radioligand binding.
Chain of α1B (P35368 whole entry): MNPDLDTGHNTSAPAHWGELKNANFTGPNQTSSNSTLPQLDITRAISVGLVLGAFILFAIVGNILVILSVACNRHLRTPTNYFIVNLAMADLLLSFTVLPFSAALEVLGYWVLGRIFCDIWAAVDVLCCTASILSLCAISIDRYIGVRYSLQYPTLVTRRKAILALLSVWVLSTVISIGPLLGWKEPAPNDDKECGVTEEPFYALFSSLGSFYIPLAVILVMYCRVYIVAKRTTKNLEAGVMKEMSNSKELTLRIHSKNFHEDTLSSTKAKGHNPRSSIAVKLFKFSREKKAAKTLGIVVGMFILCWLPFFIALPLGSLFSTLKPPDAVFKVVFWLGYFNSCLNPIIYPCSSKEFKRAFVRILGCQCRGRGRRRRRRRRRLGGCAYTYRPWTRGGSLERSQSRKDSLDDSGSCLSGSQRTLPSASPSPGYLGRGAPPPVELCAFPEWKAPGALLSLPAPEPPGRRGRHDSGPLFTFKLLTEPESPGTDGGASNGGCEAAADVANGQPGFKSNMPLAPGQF
In a further assay the target is D3 (Rattus norvegicus, UniProt P19020). Nature of the assay: Radioligand binding.
Chain of D3 (P19020 whole entry): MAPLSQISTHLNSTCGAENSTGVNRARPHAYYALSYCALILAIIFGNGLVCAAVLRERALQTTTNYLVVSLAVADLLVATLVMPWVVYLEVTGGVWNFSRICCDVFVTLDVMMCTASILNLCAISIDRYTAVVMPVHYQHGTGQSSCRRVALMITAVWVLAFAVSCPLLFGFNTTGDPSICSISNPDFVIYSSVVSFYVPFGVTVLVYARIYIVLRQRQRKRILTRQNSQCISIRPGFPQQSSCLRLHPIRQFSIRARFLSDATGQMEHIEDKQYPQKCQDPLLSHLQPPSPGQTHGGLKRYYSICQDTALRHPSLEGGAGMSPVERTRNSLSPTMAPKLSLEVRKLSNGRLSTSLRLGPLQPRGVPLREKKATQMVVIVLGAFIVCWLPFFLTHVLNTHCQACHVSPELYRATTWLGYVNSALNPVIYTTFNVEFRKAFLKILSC
Another assay has as its target D1 (Homo sapiens, UniProt P21728). The assay is described as follows: Radioligand binding.
For another assay, the target named is Sigma-2 (Rattus norvegicus, UniProt Q5U3Y7). The assay is described as follows: Radioligand binding.
Chain of Sigma-2 (Q5U3Y7 whole entry): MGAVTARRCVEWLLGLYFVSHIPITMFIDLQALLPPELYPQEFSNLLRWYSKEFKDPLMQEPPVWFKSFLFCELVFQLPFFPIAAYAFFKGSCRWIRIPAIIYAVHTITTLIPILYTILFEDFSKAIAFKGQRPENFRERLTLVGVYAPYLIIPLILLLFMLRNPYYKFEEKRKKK
The target in a further assay is M1 (Homo sapiens, UniProt P11229). The assay is described as follows: Radioligand binding.
Another assay has as its target M4 (Homo sapiens, UniProt P08173). Nature of the assay: Radioligand binding.
The target in another assay is α1A (Homo sapiens, UniProt P35348). Nature of the assay: Radioligand binding.
Chain of α1A (P35348 whole entry): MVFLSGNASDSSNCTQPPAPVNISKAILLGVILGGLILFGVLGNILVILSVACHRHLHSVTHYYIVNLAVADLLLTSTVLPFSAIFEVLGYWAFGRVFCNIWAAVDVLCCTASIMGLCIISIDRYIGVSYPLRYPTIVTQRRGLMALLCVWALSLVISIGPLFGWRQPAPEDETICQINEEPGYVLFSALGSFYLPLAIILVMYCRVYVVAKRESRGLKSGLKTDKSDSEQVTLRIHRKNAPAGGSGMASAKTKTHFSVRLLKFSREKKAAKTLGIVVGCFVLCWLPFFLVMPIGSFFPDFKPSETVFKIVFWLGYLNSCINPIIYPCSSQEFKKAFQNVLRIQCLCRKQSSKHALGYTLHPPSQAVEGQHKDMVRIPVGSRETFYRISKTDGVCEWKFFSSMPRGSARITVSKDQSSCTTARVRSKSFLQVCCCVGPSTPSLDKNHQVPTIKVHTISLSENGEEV
Assay [1] concerns the target [3H]DOB-labeled 5-HT2A receptors. The conditions noted are these: [3H]DOB-labeled 5-HT2A receptors (agonist high-affinity state) ref Egan et al. 2000; cited from earlier work.
The target in another assay is NET (Homo sapiens, UniProt P23975). Nature of the assay: Radioligand binding.
For another assay, the target named is DAT (Homo sapiens, UniProt Q01959). The assay is described as follows: Radioligand binding.
The target of the next assay is α2C (Homo sapiens, UniProt P18825). The assay is described as follows: Radioligand binding.
Chain of α2C (P18825 whole entry): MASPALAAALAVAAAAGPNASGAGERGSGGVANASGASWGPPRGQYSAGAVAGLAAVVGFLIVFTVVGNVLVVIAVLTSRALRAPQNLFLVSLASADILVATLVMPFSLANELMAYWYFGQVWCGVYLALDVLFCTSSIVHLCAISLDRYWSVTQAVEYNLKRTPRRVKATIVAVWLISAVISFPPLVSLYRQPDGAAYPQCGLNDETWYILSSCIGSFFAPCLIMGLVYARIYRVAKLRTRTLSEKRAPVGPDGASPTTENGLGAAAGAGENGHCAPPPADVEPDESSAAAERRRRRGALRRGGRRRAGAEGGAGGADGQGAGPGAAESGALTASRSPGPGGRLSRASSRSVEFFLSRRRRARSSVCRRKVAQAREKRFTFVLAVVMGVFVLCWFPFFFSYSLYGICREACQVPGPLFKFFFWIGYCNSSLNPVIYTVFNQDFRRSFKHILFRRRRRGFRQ
In a further assay the target is MOR (Homo sapiens, UniProt P35372). The assay is described as follows: Radioligand binding.
The target of the next assay is EP3 (Homo sapiens, UniProt P43115). Nature of the assay: Radioligand binding.
Another assay deals with SERT (Homo sapiens, UniProt P31645). Nature of the assay: Radioligand binding.
Chain of SERT (P31645 whole entry): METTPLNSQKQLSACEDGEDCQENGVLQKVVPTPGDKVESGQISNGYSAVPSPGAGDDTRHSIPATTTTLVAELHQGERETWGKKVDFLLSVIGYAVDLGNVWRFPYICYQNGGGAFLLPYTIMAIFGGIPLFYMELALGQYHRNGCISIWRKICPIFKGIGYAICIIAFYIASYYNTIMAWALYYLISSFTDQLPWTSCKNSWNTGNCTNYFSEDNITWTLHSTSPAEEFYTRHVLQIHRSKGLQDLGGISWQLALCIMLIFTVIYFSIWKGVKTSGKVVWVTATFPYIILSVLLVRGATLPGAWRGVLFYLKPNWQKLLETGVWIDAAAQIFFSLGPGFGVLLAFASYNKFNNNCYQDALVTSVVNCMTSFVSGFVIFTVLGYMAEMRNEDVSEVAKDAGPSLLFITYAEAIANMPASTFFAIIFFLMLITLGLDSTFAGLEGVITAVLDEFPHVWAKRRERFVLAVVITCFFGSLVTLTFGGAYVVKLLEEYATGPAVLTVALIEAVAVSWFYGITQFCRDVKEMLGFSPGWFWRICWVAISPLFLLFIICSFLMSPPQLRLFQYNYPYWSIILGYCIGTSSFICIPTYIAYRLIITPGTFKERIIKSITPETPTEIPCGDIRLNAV
For the next assay, the target named is EP4 (Homo sapiens, UniProt P35408). Nature of the assay: Radioligand binding.
The next assay deals with H2 (Homo sapiens, UniProt P25021). The assay is described as follows: Radioligand binding.
A further assay concerns the target D5 (Homo sapiens, UniProt P21918). Nature of the assay: Radioligand binding.
In a further assay the target is H4 (Homo sapiens, UniProt Q9H3N8). Nature of the assay: Radioligand binding.
Another assay addresses M2 (Homo sapiens, UniProt P08172). Nature of the assay: Radioligand binding.
The next assay addresses β3 (Homo sapiens, UniProt P13945). The assay is described as follows: Radioligand binding.
[2] abbreviates: Experiment 1, drug × time interaction, post hoc per 30-min block.
Where [3] appears, read: read-out: Ki nM (±SEM), [3H]clonidine, cloned human receptor.
Setting [4] is: read-out: Ki nM (±SEM), [3H]prazocin, cloned human receptor.

Structures can show the parent of a compound that is named as a salt. Where two headings read alike, the source gives them in different places.

Chain of β2 (P07550 whole entry): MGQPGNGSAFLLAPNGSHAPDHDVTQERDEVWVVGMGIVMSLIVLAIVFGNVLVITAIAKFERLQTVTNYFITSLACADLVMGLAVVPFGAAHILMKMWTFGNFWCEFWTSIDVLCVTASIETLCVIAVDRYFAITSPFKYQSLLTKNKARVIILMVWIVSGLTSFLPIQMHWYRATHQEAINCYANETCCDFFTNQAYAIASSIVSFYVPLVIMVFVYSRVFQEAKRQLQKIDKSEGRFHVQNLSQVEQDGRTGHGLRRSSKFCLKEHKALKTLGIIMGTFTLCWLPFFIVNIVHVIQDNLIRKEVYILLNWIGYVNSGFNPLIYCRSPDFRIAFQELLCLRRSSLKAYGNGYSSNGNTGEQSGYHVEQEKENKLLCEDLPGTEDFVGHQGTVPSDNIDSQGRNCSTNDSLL
Chain of α1D (P25100 whole entry): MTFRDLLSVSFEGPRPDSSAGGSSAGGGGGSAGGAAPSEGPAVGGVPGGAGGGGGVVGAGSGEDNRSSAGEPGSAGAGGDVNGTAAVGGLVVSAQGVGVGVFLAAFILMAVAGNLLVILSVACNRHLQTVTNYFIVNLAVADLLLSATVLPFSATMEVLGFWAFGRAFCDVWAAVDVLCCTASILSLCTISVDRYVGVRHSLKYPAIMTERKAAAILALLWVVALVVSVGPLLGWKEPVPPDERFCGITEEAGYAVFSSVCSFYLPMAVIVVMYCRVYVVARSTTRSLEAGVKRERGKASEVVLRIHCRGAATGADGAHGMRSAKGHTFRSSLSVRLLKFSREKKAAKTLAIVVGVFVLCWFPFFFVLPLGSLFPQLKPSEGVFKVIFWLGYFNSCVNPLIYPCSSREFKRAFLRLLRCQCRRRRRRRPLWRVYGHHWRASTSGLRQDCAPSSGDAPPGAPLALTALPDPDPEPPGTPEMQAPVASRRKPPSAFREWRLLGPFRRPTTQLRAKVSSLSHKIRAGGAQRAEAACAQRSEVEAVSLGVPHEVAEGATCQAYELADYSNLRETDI

Regarding `CN(C)CCc1c[nH]c2ccc(O)cc12` [bufotenine, 5-hydroxy-DMT], the “Affinity for the 5-HT2A receptor relative to 5-MeO-DMT” value in the assay with 5-HT2A receptor is on record as 10 fold.
`C#CCN(C)Cc1ccccc1` [pargyline, pargyline hydrochloride]: in the assay with MAOA, the MAOA inhibition is reported as 78%. Moreover, the “Effect on spatial d” value with Male Sprague–Dawley rats (setting [2]) is “post hoc analysis failed to confirm this for any specific 30-min block”. The MAOB inhibition in the assay on MAOB was 92%.
With `COc1ccc2[nH]cc(CCN(C)C)c2c1.O=C(O)C(=O)O` [5-MeO-DMT, 5-Methoxy-N, N-dimethyltryptamine oxalate], the Ki (in general, the equilibrium dissociation constant of an inhibitor or competing ligand from its target) on H1 was 7580 nM; on α2A, 938 nM; at D4, greater than 10 µM; on M5 it was greater than 10 µM; at H3, greater than 10 µM; at α1D, 439 nM. The Ki is greater than 10 µM on KOR; greater than 10 µM at β1; greater than 10 µM at D2; 2680 nM on β2; greater than 10 µM at sigma-1; greater than 10 µM on DOR. Also, the Ki is greater than 10 µM at M3; 2190 nM on α1B; greater than 10000 nM at D3; greater than 10 µM at D1; 3690 nM at Sigma-2; greater than 10 µM on M1. Moreover, the Ki was greater than 10 µM on M4; 4370 nM at α1A; 0.09 µM in [1]; greater than 10 µM on NET; greater than 10 µM at DAT; 206 nM on α2C. Besides, the Ki on MOR is greater than 10 µM; at EP3, greater than 10 µM; on SERT, 3600 nM; on EP4 it was greater than 10 µM; on H2 it was greater than 10000 nM; at D5, greater than 10 µM. Moreover, the Ki on H4, on M2 and at β3 was greater than 10 µM in each case. The “Active parenteral dose in humans” value in the assay on humans is 2 to 3 mg. Also, the “Effect on crossings (locomotor activity)” value with Male Sprague–Dawley rats (Experiment 1, 0.1 mg/kg s.c. after pargyline 10 mg/kg) is on record as “reduced crossings during the first half-hour, but did not increase activity during the second half-hour”; in the assay on Male Sprague–Dawley rats (Experiment 1, 0.1 and 1.0 mg/kg s.c., vehicle-pretreated rats) it was “reduced crossings”; in the assay on Male Sprague–Dawley rats (Experiment 3, 0.3 to 3.0 mg/kg s.c. alone, first 10 min of testing (p<0.01)), “significantly reduced crossings”. In addition, the “Effect on spatial d” value in the assay with Male Sprague–Dawley rats (Experiment 1, 1.0 mg/kg s.c. after pargyline 10 mg/kg, second half-hour of session (p<0.01)) is listed as “significantly reduced spatial d”; with Male Sprague–Dawley rats (Experiment 1, 0.01 and 0.1 mg/kg s.c. after pargyline 10 mg/kg) it was “no effect on spatial d”; in the assay with Male Sprague–Dawley rats (setting [2]) it was “post hoc analysis failed to confirm this for any specific 30-min block”; with Male Sprague–Dawley rats (Experiment 3, 0.3 to 3.0 mg/kg s.c. alone, first or second half-hour, post hoc), “failed to alter spatial d significantly”. In the assay with Male Sprague–Dawley rats (Experiment 3, alone, up to 3 mg/kg s.c.), the “Biphasic effects on locomotor activity” value was “did not induce biphasic effects on locomotor activity”.
For `O=C(O)/C=C/C(=O)O.[2H]C([2H])(c1c[nH]c2ccc(OC)cc12)C([2H])([2H])N(C)C.[2H]C([2H])(c1c[nH]c2ccc(OC)cc12)C([2H])([2H])N(C)C` [α,α,β,β-tetradeutero-5-MeO-DMT, α,α,β,β-Tetradeutero-5-methoxy-N,N-dimethyltryptamine (2:1) fumarate], the “Effect on spatial d” value was “significantly increased spatial d” with Male Sprague–Dawley rats (Experiment 2, 3.0 mg/kg s.c., first 30 min of the session (p<0.01)) and “significantly reduced spatial d” in the assay with Male Sprague–Dawley rats (Experiment 2, 3.0 mg/kg s.c., second 30 min of the session (p<0.01)). Further, in the assay on Male Sprague–Dawley rats (Experiment 2, 0.3, 1.0 and 3.0 mg/kg s.c., first 20 min of the session), the “Effect on crossings (locomotor activity)” value is recorded as “significantly reduced crossings”. Further, the “Delayed increase in locomotor activity” value with Male Sprague–Dawley rats (Experiment 2, 0.3 and 1.0 mg/kg s.c.) was “Neither of the lower doses tested (0.3 and 1.0 mg/kg) induced a delayed increase in activity”.
In the case of `COc1ccc2[nH]cc(CCN(C)C)c2c1` [α,α,β,β-tetradeutero-5-MeO-DMT, α,α,β,β-Tetradeutero-5-methoxy-N,N-dimethyltryptamine (2:1) fumarate], the Ki is greater than 10000 nM on H1 (read-out: Ki nM (±SEM), [3H]pyrilamine, cloned human receptor); 1870 nM on α2A (setting [3]); 202 nM at α1D (read-out: Ki nM (±SEM), [125I]HEAT, cloned human receptor); 4560 nM at β2 (read-out: Ki nM (±SEM), [3H]CGP12177, cloned human receptor); 841 nM on α1B (setting [4]); 7090 nM at D3 (read-out: Ki nM (±SEM), [3H]N-methyl-spiperone, cloned rat receptor). Moreover, the Ki on Sigma-2 (read-out: Ki nM (±SEM), [3H]DTG, rat) turned out to be 7170 nM; on α1A (setting [4]) it was 1010 nM; on α2C (setting [3]) it was 274 nM; at SERT (read-out: Ki nM (±SEM), [3H]citalopram, cloned human transporter), 2760 nM; on H2 (read-out: Ki nM (±SEM), [3H]tiotidine, cloned human receptor) it was 7160 nM.

Values taken from article PMC3796951 (Psychopharmacology, 2012).
